Screening results as filed in PubChem.
MrgX1 antag: antagonists of human MrgX1 receptor, primary screen, HEK293 cells, Fluo-4 calcium flux; AID 588676, 2011; Mas-related G-protein coupled receptor member X1 (Homo sapiens), Q96LB2; B-score at 10 µM; BAM8-22 antagonism; active compounds read low; hit rate 1.3% among 310,000;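 active means calcium-response B-score plate-corrected more than 3 library SD below zero, starting fluorescence within 5 deviations, no agonist response on first addition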;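 further: peak minus trough fluorescence over baseline after final BAM8-22 challenge near maximal dose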
Target sequence (Q96LB2 whole entry, looked up): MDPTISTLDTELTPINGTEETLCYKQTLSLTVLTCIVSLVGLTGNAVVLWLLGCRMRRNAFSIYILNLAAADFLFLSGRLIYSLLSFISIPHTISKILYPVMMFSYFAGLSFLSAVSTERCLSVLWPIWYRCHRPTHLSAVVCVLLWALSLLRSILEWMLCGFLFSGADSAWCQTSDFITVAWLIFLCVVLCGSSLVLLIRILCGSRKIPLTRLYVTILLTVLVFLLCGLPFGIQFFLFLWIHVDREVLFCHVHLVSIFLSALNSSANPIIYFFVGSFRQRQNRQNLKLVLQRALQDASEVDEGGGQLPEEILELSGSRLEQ
MrgX1 PAM: positive allosteric modulators of MrgX1, primary screen, HEK293 cells, Fluo-4 calcium flux | Mas-related G-protein coupled receptor member X1 (Homo sapiens), Q96LB2 | FDSS; active compounds read high | B-score at 10 µM | hit rate 0.63% among 310,000 | AID 588675, 2011;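 active means plate-corrected calcium response at least 3 library SD above typical, normal starting fluorescence, not activating the receptor alone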;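 further: compound read alongside a low EC10 to EC30 dose of BAM8-22 agonist; peak minus trough fluorescence over baseline measured at the second addition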
MrgX1 agonist: agonists of human MrgX1 receptor, primary screen, HEK293 cells, Fluo-4 calcium flux. Mas-related G-protein coupled receptor member X1 (Homo sapiens), Q96LB2. Fluo-4 calcium fluorescence, agonist mode; active compounds read high. B-score at 10 µM. hit rate 0.44% among 310,000. AID 588627, 2011;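 active means calcium response B-score plate-corrected fluorescence ratio at least 3 library SD, with starting fluorescence B-score inside 5 SD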
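times = overnight plating, then 30 min 37 °C plus 30 min room-temperature dye loading | assay system = stable human MrgX1 HEK293 cell line | input = fifteen thousand cells per well | signal = kinetic calcium dye fluorescence, Fluo-4 NW | dosing = compound delivered in addition one of three | read-out = B-scored fluorescence response ratio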
RGS4 act: RGS4 potentiators or activators, primary screen, cell-based, HEK293 M3R inducible RGS4, calcium flux | carbachol calcium flux Fluo4; active compounds read low | B-score at 10 µM | hit rate 0.92% among 310,000;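 active means B-score of the integrated calcium signal more than 4 SD below the library mean, with starting fluorescence not abnormally high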;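 further: negative B-score means reduced calcium response which marks RGS4 activation or potentiation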
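Also added: carbachol at ECmax as muscarinic agonist stimulus; Assay system: HEK293 cells with stable M3R and inducible RGS4; Timing: overnight RGS4 induction, 30 min dye load 37 °C, 20 min compound RT; Measured by: Fluo4-AM (2 µM) calcium-flux fluorescence, kinetic read.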
RGS4 block: RGS4 inhibitors, primary screen, cell-based, HEK293 M3R inducible RGS4, calcium flux | hit rate 0.45% among 310,000 | Fluo-4 calcium flux; active compounds read high; triggered by carbachol at its EC20 | B-score at 10 µM | Regulator of G-protein signaling 4 (Homo sapiens), P49798;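 active means B-score, a plate-corrected calcium signal, over three deviations above library mean, with baseline fluorescence within five deviations of library mean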;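 further: RGS4 expression induced by doxycycline in cells with stable M3 receptor; B-score is computed from the integrated fluorescence ratio over baseline after carbachol; higher B-score means a larger calcium signal and so more RGS4 inhibition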
Active calls of the source: *; i = inactive. The list is not random: actives were taken first. Their share in the collection is about 3.5%.

SMILES | MrgX1 antag | MrgX1 PAM | MrgX1 agonist | RGS4 act | RGS4 block
CCOc1cc(C#N)ccc1OCC(=O)N1CCc2ccccc2C1 | i | i | i | i | i
CCOC(=O)c1c(C=O)c2sc(C)cc2n1C | i | i | i | i | i
CCOc1ccc(/C=N/OCC(=O)NCc2ccc3c(c2)OCO3)cc1OC | -5.92* | i | i | i | i
O=C(NNC(=S)NC(=O)c1ccccc1[N+](=O)[O-])c1ccccc1 | i | i | i | i | i
C=CCn1c(Sc2ncc([N+](=O)[O-])s2)n[nH]c1=O | -9.16* | i | i | -8.04* | i
Cc1nc2c3ccccc3n(Cc3ccccc3F)c2s1 | i | i | i | i | i
Cc1cccn2c(=O)c3cc(C(=O)NC4CCCC4)c(=N)n(CCc4ccccc4)c3nc12 | i | i | i | -8.07* | i
CCCCn1c(N)c(N(CCOC)C(=O)c2ccc3c(c2)C(=O)N(c2cc(C)ccc2C)C3=O)c(=O)[nH]c1=O | i | 11.9* | i | i | i
Cn1c(SCc2ccccc2)nnc1-c1ccc(O)cc1 | i | i | i | i | i
O=C(NCc1ccccc1)C(c1ccc(F)cc1)N(C(=O)c1csnn1)c1ccccc1 (configuration not stated) | i | i | i | i | i
CCc1cc2c(-c3ccccc3)cc(=O)oc2c(CN2CCOCC2)c1O | i | i | 42.6* | i | i
Cc1ccc(/C=N/NC(=O)c2nc3nc(C)cc(C)n3n2)cc1 | -4.67* | i | i | i | i
c1csc(-c2ccc3ccccc3n2)c1 | i | i | i | i | i
CCCOc1ccc(S(=O)(=O)n2cc(F)c(=O)[nH]c2=O)cc1 | i | 7.94* | i | i | i
CC(OC(=O)/C=C/c1ccc(Br)cc1)C(=O)N1CCOCC1 (configuration not stated) | -8* | i | i | i | i
CCn1nc(C)cc1-c1nnc(Sc2ncc([N+](=O)[O-])s2)n1C | i | i | 37.6* | -7.89* | i
c1ccc(-c2csc(-n3cccn3)n2)cc1 | i | i | i | i | i
CCOc1ccc(CCNC(=O)COC(=O)/C=C/c2ccccc2OC)cc1OCC | i | 15.6* | i | i | i
O=C(CCCCCNc1nc(=S)[nH]c2ccccc12)NCCc1ccc(Cl)cc1 | i | 9.72* | i | i | i
O=C(c1ccc(N2C(=O)C3C4c5ccccc5C(c5ccccc54)C3C2=O)cc1)N1CCOCC1 (configuration not stated) | i | i | i | i | i
CCOC(=O)[C@@H]1[C@H]2COc3cc(OC)ccc3[C@@H]2N2C(=O)N(c3ccc(C)cc3)C(=O)[C@]12C | i | i | i | i | i
CCN(CC)P(=O)(Nc1ccccc1Br)c1ccc(N(C)C)cc1NC(=O)c1ccco1 (configuration not stated) | i | i | i | i | i
O=C(Nc1cccc(F)c1)/C(=C\c1cccnc1)NC(=O)c1ccco1 | i | i | i | i | i
Cc1c(NC(=O)C2CCCN(S(=O)(=O)c3cnc[nH]3)C2)c(=O)n(-c2ccccc2)n1C (configuration not stated) | -7.27* | i | i | i | i
Clc1ccc(CSc2nnc(-c3sccc3-n3cccc3)o2)cc1 | -4.78* | i | i | i | i
CCOC(=O)/C(C#N)=C/c1cn(CCC(=O)O)nc1-c1ccc(F)cc1 | i | i | i | i | i
